Bioassay records deposited in PubChem BioAssay by several laboratories.
PKA-R2B activ = PKA-R2B complex activation | P22694+P31323 | PKA-R2B holoenzyme dissociation, Cy5-IP20 fluorescence polarization; R2B truncated from residue 108, S112A mutant; 0% DMSO only, 100% 113 µM cGMP | activation, % at 11.4 µM | actives 0.079% (n = 340,000);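 active = activation above a cutoff set at the mean over all compounds plus 3 SD, cut at about 18% in these data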;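 also: higher means more holoenzyme dissociation and a rise in polarization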
Target sequence (P31323 whole entry, looked up, other chains not shown, the tested form may be a part): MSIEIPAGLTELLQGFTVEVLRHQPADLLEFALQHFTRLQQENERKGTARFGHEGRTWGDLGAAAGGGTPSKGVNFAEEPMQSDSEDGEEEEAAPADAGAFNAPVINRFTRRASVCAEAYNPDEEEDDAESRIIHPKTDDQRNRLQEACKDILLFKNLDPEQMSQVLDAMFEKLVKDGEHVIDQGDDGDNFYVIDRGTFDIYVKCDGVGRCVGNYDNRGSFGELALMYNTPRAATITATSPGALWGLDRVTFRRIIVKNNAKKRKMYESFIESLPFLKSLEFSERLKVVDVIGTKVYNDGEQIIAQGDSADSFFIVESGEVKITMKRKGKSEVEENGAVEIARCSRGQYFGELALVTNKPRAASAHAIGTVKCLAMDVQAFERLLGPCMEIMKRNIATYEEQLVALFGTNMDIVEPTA
PKA-R1A activ = activates the PKA-R1A holoenzyme complex. actives 0.083% (n = 340,000). AID 504707. activation, % at 11.4 µM. PKA-R1A dissociation, Cy5-IP20 fluorescence polarization; scaled: DMSO 0%, 113 µM cGMP 100%. P00514+P68181;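 active = percent activation above the mean of all tested compounds plus 3 SD, cut at about 19% in these data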;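 also: higher means more PKAc released from R1A so a rise in polarization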
CRFBP-R2 block = blocks CRF-induced signaling of the CRF-BP/CRF-R2 complex; HEK293 CRF-R2/CRF-BP, CRF-induced calcium fluorescence; inhibition, % at 11.8 µM; actives 0.59% (n = 350,000);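 active = inhibition of the ligand-induced calcium signal above about 50% at the single tested concentration, limit read from the data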
S100A4 MyoIIA = S100A4-myosin IIA interaction inhibition; actives 0.14% (n = 360,000); AID 652163; P26447; S100A4/TAMRA-MyoIIA peptide fluorescence polarization; inhibition, % at 10.7 µM;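 active = mean inhibition of at least 70% across replicates, with every replicate also reaching that level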
Target sequence (P26447 whole entry, looked up): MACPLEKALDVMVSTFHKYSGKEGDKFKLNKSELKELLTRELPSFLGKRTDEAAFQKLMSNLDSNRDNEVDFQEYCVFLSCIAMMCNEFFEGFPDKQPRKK
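Material: human S100A4 monomer with TAMRA-labelled myosin IIA peptide; buffer or medium: HEPES pH 7.2 with CaCl2, KCl, NaCl, DTT, Triton; compound dosing: one concentration per compound; schedule: 5 min incubation before reading; benchmarks: neutral control DMSO, positive control TFP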
SIRT5 block = inhibitors of human sirtuin-5 desuccinylase | Purified SirT5, succinyl-peptide AMC, trypsin-coupled fluorescence | Q9NXA8 | AID 652115 | actives 1.1% (n = 330,000) | inhibition, % at 15 µM; in the data active = inhibition above about 15%
* hit, by the source's call; . = not tested or not shown; ! = a repeat was not active. Hits are enriched below; roughly 1.5% of the tested compounds scored in any of these assays.

SMILES | PKA-R2B activ | PKA-R1A activ | CRFBP-R2 block | S100A4 MyoIIA | SIRT5 block
O=C(C[C@@H]1CC[C@@H](NC(=O)c2cccc(F)c2)[C@H](CO)O1)NCCN1CCCC1 | . | . | . | -2 | -2
CC1(C)C2CCC(C2)C1(C)N=C1OC(CCl)CS1 (stereo not drawn) | -1 | -5 | -3 | 4 | -1
O=C(COC(=O)C1(c2ccccc2F)CCCC1)NCc1ccc2c(c1)OCO2 | -17 | 4 | 9 | . | .
Cc1ccccc1OCC(=O)Nc1ccc(S(=O)(=O)N2CCCC2)cc1 | -5 | -1 | 26 | 114* | 3
Cc1cc(C(F)(F)F)n(-c2nc(C(=O)N/N=C/c3ccc(F)cc3)cs2)n1 | -22 | -5 | 71* | . | .
Clc1ccc(Cl)c(OCCN2CCCC2)c1 | -1 | -2 | 15 | -5 | 16*
Cc1ccc(S(=O)(=O)Nc2ccc3c(c2)C(=O)N([C@@H](C)CO)C[C@H](C)[C@@H](CN(C)S(=O)(=O)c2ccccc2)OCCCC[C@@H](C)O3)cc1 | . | . | . | -10 | 19*
CO[C@H]1CN(C)C(=O)c2cc(NC(=O)C3CC3)ccc2OC[C@@H](C)N(C(C)=O)C[C@@H]1C | . | . | . | 1 | -6
C[C@@H]1CN([C@H](C)CO)C(=O)c2cc(NC(=O)Nc3ccc4c(c3)OCO4)ccc2O[C@@H](C)CCCCO[C@H]1CN(C)Cc1ccc(Cl)c(Cl)c1 | . | . | . | 10 | -4
COc1cccc(-c2ccc(C3[C@@H]4CN(C(=O)Cc5ccccc5)C[C@H]3N4)cc2)c1 (stereo partly drawn) | . | . | . | 32 | .
O=c1[nH]c2ccc(S(=O)(=O)Nc3ccc(Cl)cc3)cc2[nH]1 | -3 | -5 | 0 | -3 | 8
O=C(CSc1nnnn1-c1ccc2c(c1)OCO2)NCc1ccccc1 | 9 | 2 | 2 | . | .
C[C@@H]1CCCCO[C@H](CN(C)C(=O)Nc2ccc(C(F)(F)F)cc2)[C@@H](C)CN([C@@H](C)CO)C(=O)c2cc(NS(=O)(=O)c3cn(C)cn3)ccc2O1 | . | . | . | -7 | 2
CCC1(c2ccc(F)cc2)NC(=O)N(CC(=O)Nc2cccc(S(=O)(=O)N3CCCCC3)c2)C1=O (stereo not drawn) | 7 | 2 | -82 | 0 | 15*
O=C(CNS(=O)(=O)c1ccccc1)NCC(=O)N1CCCCC1 | -7 | -7 | -6 | 2 | 15*
C[C@@H]1CN([C@@H](C)CO)C(=O)c2cc(NC(=O)Nc3ccc(F)cc3)ccc2O[C@H]1CN(C)S(=O)(=O)c1ccc(Cl)cc1 | . | . | . | 44 | 8
O=C(C1=C[C@@H](C2CCCCC2)C[C@@H](OCc2ccc(CO)cc2)O1)N1CCOCC1 | -1 | 3 | -6 | 7 | 0
C/C=C/c1cnc2c(c1)C(=O)N([C@H](C)CO)C[C@@H](C)[C@H](CN(C)C(=O)Cc1ccccc1)O2 | . | . | . | 7 | -4
CC(C)(C)c1ccc(SCCc2cccnc2)cc1 | 1 | 0 | 71* | -3 | 1
C[C@@H]1CN([C@@H](C)CO)S(=O)(=O)c2ccc(-c3cccc(F)c3)cc2O[C@@H]1CN(C)S(=O)(=O)c1ccc(F)cc1 | . | . | . | 9 | 17*
C[C@H](CO)N1C[C@H](C)[C@H](CN(C)Cc2ccccn2)Oc2cc(-c3ccc(C#N)cc3)ccc2S1(=O)=O | . | . | . | 10 | 1
CC1CCN(CCOCCOc2ccc(Cl)cc2Br)CC1 | -15 | -2 | -8 | 1 | 0
C[C@H](CO)N1C[C@H](C)[C@H](CN(C)C)Oc2ccc(NC(=O)Cn3cnnn3)cc2CC1=O | . | . | . | -27 | -2
Cc1ccc(-c2ccc(CN3C(C(C)C)C(=O)N(Cc4cn(Cc5ccco5)nn4)CCS3(=O)=O)cc2)cc1 (stereo not drawn) | -7 | 0 | -23 | -3 | 16*
CN(C(=O)CSc1nc(-c2ccc(C(C)(C)C)cc2)c(C#N)c(=O)[nH]1)C1CCCCC1 | -10 | -3 | 20 | -10 | 17*
SMILES | PKA-R2B activ | PKA-R1A activ | CRFBP-R2 block | S100A4 MyoIIA | SIRT5 block
CCCCCCn1c(=O)c(F)cn(Cc2ccc(OC)c([N+](=O)[O-])c2)c1=O | -1 | 4 | 59* | . | .
CN1/C(=C\C=C2/C(=O)Oc3ccccc3C2=O)C(C)(C)c2ccccc21 | . | . | -383 | 178* | -5
C[C@H]1CN([C@@H](C)CO)C(=O)c2ccccc2-c2ccccc2CO[C@@H]1CN(C)Cc1ccc(Cl)c(Cl)c1 | . | . | . | -2 | 19*
Cc1ccc(CNC(=O)Cn2cnc(C(=O)Nc3ccc(C)c(C)c3)n2)o1 | 0 | 6 | 0 | 76* | -7
CCCC(=O)Nc1ccc2c(c1)C(=O)N(C)C[C@H](OC)[C@@H](C)CN(S(=O)(=O)c1cn(C)cn1)[C@@H](C)CO2 | . | . | . | -43 | 1
Cc1cccc(NS(=O)(=O)c2cccc(C(=O)N3CCC3)c2)c1 | 4 | 5 | -9 | -31 | 5
C[C@@H]1CN([C@H](C)CO)C(=O)Cc2cc(NS(=O)(=O)c3ccccc3)ccc2O[C@@H]1CN(C)Cc1ccc(C(F)(F)F)cc1 | . | . | . | -1 | -1
C[C@@H](O)C#Cc1ccc2c(c1)O[C@H](CN(C)Cc1ccc(-c3ccccc3)cc1)[C@@H](C)CN([C@@H](C)CO)S2(=O)=O | . | . | . | 7 | 27*
CCC(=O)N1CC(=O)N2[C@H](CO)[C@H](c3ccc(-c4ccncc4)cc3)[C@@H]2C1 | . | . | . | -42 | -3
COc1ccc(C(=O)COC(=O)c2cncc(Br)c2)cc1 | 5 | 8 | -5 | -2 | -2
COc1cccc(S(=O)(=O)N(C)C[C@@H]2Oc3cc(C4=CCCCC4)ccc3S(=O)(=O)N([C@@H](C)CO)C[C@H]2C)c1 | . | . | . | 2 | 22*
COCCn1nnnc1C(c1cc2cc(OC)ccc2[nH]c1=O)N1CCC(Cc2ccccc2)CC1 (stereo not drawn) | -1 | 3 | -22 | -4 | 17*
Cc1ccc2c(c1C)NC(C(=O)O)C1CC=CC21 (stereo not drawn) | -1 | 1 | 9 | -7 | .
COc1ccccc1C#Cc1ccc([C@H]2[C@H](CO)N3CCCCN(C(=O)C4CCCC4)C[C@@H]23)cc1 | . | . | . | -5 | 17*
COc1cc(NS(=O)(=O)c2ccc(Nc3nc(-c4cccc([N+](=O)[O-])c4)cs3)cc2)nc(OC)n1 | -6 | -20 | 15 | 6 | 19*
O=C1CC(=Nc2ccc([N+](=O)[O-])cc2)NN1c1c(Cl)cc(Cl)cc1Cl | -8 | 1 | 6 | -10 | 17*
O=C(N[C@H]1CC[C@@H](CCNC(=O)C2CCOCC2)O[C@@H]1CO)c1ccccn1 | . | . | . | 9 | -5
CNC[C@H]1Oc2ccc(NS(=O)(=O)c3ccccc3)cc2C(=O)N([C@@H](C)CO)C[C@@H]1C | . | . | . | 7 | -1
CCC(=O)Nc1ccc2c(c1)C(=O)N(C)C[C@@H](OC)[C@@H](C)CN(CCC(F)(F)F)[C@H](C)CO2 | . | . | . | -3 | 16*
O=C(CSC1CC(=O)N(c2ccc(C(=O)O)cc2)C1=O)Nc1ccc(Cl)cc1 (stereo not drawn) | 1 | -4 | 2 | -23 | 18*
C=C(C)C(=O)N1CC2(CC(c3cccc(NC(=O)CCCCC)c3)=NO2)C[C@H]1C(N)=O (stereo partly drawn) | -17 | 3 | 8 | -8 | 23*
